Reference: ChEMBL document CHEMBL3352303, “Characterization of TRIF selectivity in the AGP class of lipid A mimetics: role of secondary lipid chains” (Bioorg Med Chem Lett, 2015)

Biological target: Toll-like receptor 4/MD-2 (Homo sapiens, UniProt O00206+Q9Y6Y9)
Assay: Activation of TLR4/MD2 (unknown origin) expressed in HEK293 cells co-expressing CD14 assessed as induction of MyD88-dependent NF-kappaB activity after 24 hrs by NF-kappaB SEAP reporter gene assay
Assay type: cell-based
Details: hek293, 24 h
In short: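 HEK293 cells stably transfected with human TLR4, MD-2, CD14 and an NF-κB-inducible promoter driving secreted embryonic alkaline phosphatase (SEAP). Compounds formulated at 2 mg/mL in 2% aq. glycerol (stock), applied as a dose response for 24 h. Read-out was relative SEAP activity in cell culture supernatants.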

Toll-like receptor 4/MD-2, sequence (O00206 whole entry): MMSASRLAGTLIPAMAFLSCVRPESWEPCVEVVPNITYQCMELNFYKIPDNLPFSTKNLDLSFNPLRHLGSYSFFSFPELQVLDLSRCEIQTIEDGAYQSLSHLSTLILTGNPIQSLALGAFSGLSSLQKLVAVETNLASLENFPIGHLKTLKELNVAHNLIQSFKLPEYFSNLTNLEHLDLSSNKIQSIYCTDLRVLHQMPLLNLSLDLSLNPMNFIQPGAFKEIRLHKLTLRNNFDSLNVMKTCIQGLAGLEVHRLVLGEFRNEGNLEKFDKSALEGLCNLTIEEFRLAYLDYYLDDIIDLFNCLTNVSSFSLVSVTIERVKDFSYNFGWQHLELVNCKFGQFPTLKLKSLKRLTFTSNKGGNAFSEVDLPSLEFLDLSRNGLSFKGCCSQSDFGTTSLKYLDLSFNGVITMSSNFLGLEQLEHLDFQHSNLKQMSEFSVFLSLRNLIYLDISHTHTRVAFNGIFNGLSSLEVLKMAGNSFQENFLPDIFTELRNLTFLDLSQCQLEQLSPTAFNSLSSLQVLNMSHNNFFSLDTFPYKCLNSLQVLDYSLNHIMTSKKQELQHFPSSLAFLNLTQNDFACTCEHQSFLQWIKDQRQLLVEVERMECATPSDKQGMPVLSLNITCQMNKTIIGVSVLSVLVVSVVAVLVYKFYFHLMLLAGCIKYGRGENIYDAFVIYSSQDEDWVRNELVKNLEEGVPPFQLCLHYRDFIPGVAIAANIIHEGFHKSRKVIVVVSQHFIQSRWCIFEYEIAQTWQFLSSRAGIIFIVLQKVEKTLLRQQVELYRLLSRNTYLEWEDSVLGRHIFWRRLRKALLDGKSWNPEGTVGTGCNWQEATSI
Toll-like receptor 4/MD-2, sequence (Q9Y6Y9 whole entry): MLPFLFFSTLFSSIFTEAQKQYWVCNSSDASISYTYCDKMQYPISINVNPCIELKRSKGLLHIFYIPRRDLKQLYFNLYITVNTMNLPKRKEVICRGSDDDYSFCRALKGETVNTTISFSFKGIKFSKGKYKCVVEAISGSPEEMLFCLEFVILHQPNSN

**Q.** Which Activity does the source give for `CCCCCCCCCCC[C@H](CC(=O)N[C@H]1[C@H](OC[C@@H](NC(=O)C[C@@H](CCCCCCCCCCC)OC(=O)CCCCCCCCC)C(=O)O)O[C@H](CO)[C@@H](OP(=O)(O)O)[C@@H]1OC(=O)C[C@@H](CCCCCCCCCCC)OC(=O)CCCCCCCCC)OCCCCCCCCCC` here?
**A.** Non-toxic

**Q.** Which Activity does the source give for `CCCCCCCCCCC[C@H](CC(=O)N[C@H]1[C@H](OC[C@@H](NC(=O)C[C@@H](CCCCCCCCCCC)OCCCCCCCCCC)C(=O)O)O[C@H](CO)[C@@H](OP(=O)(O)O)[C@@H]1OC(=O)C[C@@H](CCCCCCCCCCC)OC(=O)CCCCCCCCC)OCCCCCCCCCC` here?
**A.** Non-toxic

**Q.** With `CCCCCCCCCCC[C@H](CC(=O)N[C@H]1[C@H](OC[C@@H](NC(=O)C[C@@H](CCCCCCCCCCC)OC(=O)CCCCCCCCC)C(=O)O)O[C@H](CO)[C@@H](OP(=O)(O)O)[C@@H]1OC(=O)C[C@@H](CCCCCCCCCCC)OCCCCCCCCCC)OCCCCCCCCCC` as the compound, how does the Activity read?
**A.** Toxic

**Q.** For `CCCCCCCCCCC[C@H](CC(=O)N[C@H](CO[C@@H]1O[C@H](CO)[C@@H](OP(=O)(O)O)[C@H](OC(=O)C[C@@H](CCCCCCCCCCC)OCCCCCCCCCC)[C@H]1NC(=O)C[C@@H](CCCCCCCCCCC)OC(=O)CCCCCCCCC)C(=O)O)OCCCCCCCCCC`, which Activity is on record?
**A.** Toxic

**Q.** How did the Activity turn out when `CCCCCCCCCCCCCC(=O)O[C@H](CCCCCCCCCCC)CC(=O)N[C@H]1[C@H](OC[C@H](NC(=O)C[C@@H](CCCCCCCCCCC)OC(=O)CCCCCCCCCCCCC)C(=O)O)O[C@H](CO)[C@@H](OP(=O)(O)O)[C@@H]1OC(=O)C[C@@H](CCCCCCCCCCC)OC(=O)CCCCCCCCCCCCC` was run?
**A.** Non-toxic

**Q.** Which Activity does the source give for `CCCCCCCCCCC[C@H](CC(=O)N[C@H]1[C@H](OC[C@H](NC(=O)C[C@@H](CCCCCCCCCCC)OCCCCCCCCCC)C(=O)O)O[C@H](CO)[C@@H](OP(=O)(O)O)[C@@H]1OC(=O)C[C@@H](CCCCCCCCCCC)OCCCCCCCCCC)OCCCCCCCCCC` here?
**A.** Toxic

**Q.** Which Activity does the source give for `CCCCCCCCCCC[C@H](CC(=O)O[C@@H]1[C@@H](NC(=O)C[C@@H](CCCCCCCCCCC)OC(=O)CCCCCCCCC)[C@H](OC[C@@H](NC(=O)C[C@@H](CCCCCCCCCCC)OC(=O)CCCCCCCCC)C(=O)O)O[C@H](CO)[C@H]1OP(=O)(O)O)OCCCCCCCCCC` here?
**A.** Toxic

**Q.** With `CCCCCCCCCCC[C@H](CC(=O)N[C@H]1[C@H](OC[C@H](NC(=O)C[C@@H](CCCCCCCCCCC)OC(=O)CCCCCCCCC)C(=O)O)O[C@H](CO)[C@@H](OP(=O)(O)O)[C@@H]1OC(=O)C[C@@H](CCCCCCCCCCC)OC(=O)CCCCCCCCC)OC(=O)CCCCCCCCC` as the compound, how does the Activity read?
**A.** Toxic

**Q.** How did the Activity turn out when `CCCCCCCCCCC[C@H](CC(=O)N[C@H]1[C@H](OC[C@@H](NC(=O)C[C@@H](CCCCCCCCCCC)OC(=O)CCCCCCCCC)C(=O)O)O[C@H](CO)[C@@H](OP(=O)(O)O)[C@@H]1OC(=O)C[C@@H](CCCCCCCCCCC)OC(=O)CCCCCCCCC)OC(=O)CCCCCCCCC` was run?
**A.** Toxic

**Q.** `CCCCCCCCCCC[C@H](CC(=O)N[C@H](CO[C@@H]1O[C@H](CO)[C@@H](OP(=O)(O)O)[C@H](OC(=O)C[C@@H](CCCCCCCCCCC)OC(=O)CCCCCCCCC)[C@H]1NC(=O)C[C@@H](CCCCCCCCCCC)OC(=O)CCCCCCCCC)C(=O)O)OCCCCCCCCCC` was tested. Which Activity did it give?
**A.** Non-toxic

**Q.** With `CCCCCCCCCCC[C@H](CC(=O)N[C@H]1[C@H](OC[C@@H](NC(=O)C[C@@H](CCCCCCCCCCC)OCCCCCCCCCC)C(=O)O)O[C@H](CO)[C@@H](OP(=O)(O)O)[C@@H]1OC(=O)C[C@@H](CCCCCCCCCCC)OCCCCCCCCCC)OCCCCCCCCCC` as the compound, how does the Activity read?
**A.** Non-toxic
